The subject of series [1] is Rattus norvegicus. As to the kind of experiment: AUC ( 0 to infinity) in Sprague-Dawley rat at 2 mg/kg, po. The series is classed as ADME, organism-based, Plasma. On the set-up: dose 2 mg/kg, route oral, time infinity. The conditions noted are these: in vivo. The gist of the method:
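Sprague-Dawley rats (n = 2), cross-over design with 24 h washout between routes; 2 mg/kg oral in 20% hydroxypropyl-β-cyclodextrin in water; plasma AUC0-inf derived from concentration–time profile.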

Series [2] in a line: Ratio of fraction unbound in brain to plasma of CD-1 mouse brain at 10 mg/kg, sc at 1 hr. The series is classed as ADME, organism-based. Set-up: dose 10 mg/kg, route subcutaneous. The conditions noted are these: in vivo. In outline:
(§1)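 CD-1 mice (n = 2), 10 mg/kg SC in 20% hydroxypropyl-β-cyclodextrin in water. Brain and plasma sampled at 1 h; averages reported. Quantification limits were 2 ng/g for brain and 2 ng/mL for plasma. Kupp is the ratio of unbound brain to unbound plasma concentration.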

In series [3] the test system is Rattus norvegicus. Description: Plasma clearance in Sprague-Dawley rat at 1 mg/kg, iv or 2 mg/kg, po relative to hepatic blood flow. The series is classed as ADME, organism-based. The note with it: in vivo. In outline:
(§2)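 Sprague-Dawley rats (n = 2) dosed in a cross-over design with a 24 h washout: 1 mg/kg IV and 2 mg/kg PO in 20% hydroxypropyl-β-cyclodextrin in water. Rat hepatic blood flow was taken as 20 mL/min.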

Series [4] deals with Rattus norvegicus. As to the kind of experiment: Bioavailability in Sprague-Dawley rat at 1 mg/kg, iv or 2 mg/kg, po. The series is classed as ADME, organism-based. The note with it: in vivo. In outline:
as §2

Series [5] has as its system Rattus norvegicus. Description: AUC ( 0 to infinity) in Sprague-Dawley rat at 1 mg/kg, iv. In kind it is ADME, organism-based, Plasma. On the set-up: time infinity, dose 1 mg/kg, route intravenous. The note with it: in vivo. The gist of the method: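 Sprague-Dawley rats (n = 2), cross-over design with 24 h washout between routes; 1 mg/kg iv in 20% hydroxypropyl-β-cyclodextrin in water; plasma AUC0-inf derived from concentration–time profile.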

Series [6] can be described thus: Half life in Sprague-Dawley rat at 1 mg/kg, iv or 2 mg/kg, po. In kind it is ADME, organism-based. The conditions noted are these: in vivo. In outline: as §2
Series [7] can be described thus: Volume of distribution at steady state in Sprague-Dawley rat at 1 mg/kg, iv or 2 mg/kg, po. In kind it is ADME, organism-based. The note with it: in vivo, read-out: Vdss. In outline:
as §2

Series [8] can be described thus: Plasma clearance in Sprague-Dawley rat at 1 mg/kg, iv or 2 mg/kg, po. In kind it is ADME, organism-based. In outline: as §2
Series [9] in a line: Cmax in Sprague-Dawley rat at 1 mg/kg, iv or 2 mg/kg, po. The note with it: in vivo. The series is classed as ADME, organism-based. In outline: as §2
Series [10] can be described thus: Tmax in Sprague-Dawley rat at 1 mg/kg, iv or 2 mg/kg, po. In kind it is ADME, organism-based. The conditions noted are these: in vivo. In outline:
as §2

Series [11] in a line: Ratio of drug uptake in brain to plasma of CD-1 mouse at 10 mg/kg, sc at 1 hr. The series is classed as ADME, organism-based. Set-up: dose 10 mg/kg, route subcutaneous. The conditions noted are these: read-out: BPR. The gist of the method:
as §1

The nature of series [12]: Drug uptake in CD-1 mouse brain at 10 mg/kg, sc at 1 hr. In kind it is ADME, organism-based. Set-up: dose 10 mg/kg, route subcutaneous. The note with it: read-out: Drug uptake. The gist of the method: as §1
The nature of series [13]: Plasma concentration in CD-1 mouse at 10 mg/kg, sc at 1 hr. The series is classed as ADME, organism-based. Set-up: dose 10 mg/kg, route subcutaneous. In outline: as §1
Series [14] deals with Plasma. Description: Fraction unbound in mouse plasma. The series is classed as ADME, cell-free.
A short description of series [15]: Fraction unbound in mouse brain. The series is classed as ADME, tissue-based.
Series [16] relates to Plasma. As to the kind of experiment: Fraction unbound in rat plasma. The series is classed as ADME, cell-free.
The nature of series [17]: Fraction unbound in rat brain. In kind it is ADME, tissue-based.
Series [18] can be described thus: Partition co-efficient, log D at pH 7.4 of the compound by shake flask method. In kind it is physicochemical. The conditions noted are these: buffer.
Series [19] is described as follows: Kinetic solubility of the compound in potassium phosphate buffer after 4 hrs. The series is classed as physicochemical. The note with it: read-out: Kinetic_solubility. The gist of the method: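 Kinetic solubility: compound from 10 mM DMSO stock diluted into 25 mM potassium phosphate buffer and shaken 4 h. Supernatant analyzed by UPLC with PDA detection at 254 nm.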

Series [20] concerns Liver microsomes. As to the kind of experiment: Intrinsic clearance in rat liver microsomes. In kind it is ADME, Microsome. Background: Microsomes from liver hold many membrane-bound enzymes, among them those of drug oxidation.
Series [21] in a line: Plasma protein binding in human. The conditions noted are these: read-out: PPB (converted). In kind it is ADME, cell-free.
A further series deals with Liver. As to the kind of experiment: Intrinsic clearance in mouse liver microsomes. In kind it is ADME, Microsome.
Series [22] concerns Liver microsomes. As to the kind of experiment: Intrinsic clearance in human liver microsomes. The series is classed as ADME, Microsome. Set-up: unit not given here.
In series [23] the target is T1, Metabotropic glutamate receptor 1 (Rattus norvegicus, UniProt P23385). As to the kind of experiment: Agonist activity at rat mGluR1 expressed in HEK293 cells assessed as Ca2+ mobilization by FLIPR assay. The series is classed as functional, cell-based. In outline:
(§3)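 Rat mGluR1 stably in HEK293 cells (1.5% calf serum medium), seeded 24 h earlier, Fluo-4 loaded 1 h at 37 °C in HBSS/HEPES pH 7.4 with probenecid. Curves fitted with Hill equation.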
A general note: Calcium assays in cells follow changes in intracellular calcium, usually with a dye or a luminescent sensor.

Series [24] addresses T1, Metabotropic glutamate receptor 1. Description: Antagonist activity at rat mGluR1 expressed in HEK293 cells assessed as inhibition of Ca2+ mobilization by FLIPR assay. In kind it is functional, cell-based. The gist of the method: as §3
For series [25], the target named is T2, Metabotropic glutamate receptor 5 (Homo sapiens, UniProt P41594). As to the kind of experiment: Displacement of [3H]-ABP688 from human mGluR5 expressed in HEK293 cells after 60 mins by scintillation counting. The series is classed as cell-based.
In series [26] the target is T2, Metabotropic glutamate receptor 5. As to the kind of experiment: Antagonist activity at human mGluR5 expressed in HEK293 cells assessed as inhibition of Ca2+ mobilization by FLIPR assay. In kind it is functional, cell-based.
Series [27] is described as follows: Ratio of drug uptake in brain to plasma of Sprague-Dawley rat at 10 mg/kg, po at 1 hr. In kind it is ADME, organism-based. On the set-up: dose 10 mg/kg, route oral. The note with it: read-out: BPR.
Series [28] in a line: Plasma concentration in Sprague-Dawley rat at 10 mg/kg, po at 1 hr. Set-up: dose 10 mg/kg, route oral. The series is classed as ADME, organism-based.
Series [29] is described as follows: Drug uptake in Sprague-Dawley rat brain at 10 mg/kg, po at 1 hr. The series is classed as ADME, organism-based. Set-up: dose 10 mg/kg, route oral. The conditions noted are these: read-out: Drug uptake.

≈ marks a conversion by molar mass, not a printed value.

The values below come from ChEMBL document CHEMBL2331336, “Discovery and structure-activity relationship of 1,3-cyclohexyl amide derivatives as novel mGluR5 negative allosteric modulators” (Bioorg Med Chem Lett, 2013).

T2 sequence (P41594 whole entry): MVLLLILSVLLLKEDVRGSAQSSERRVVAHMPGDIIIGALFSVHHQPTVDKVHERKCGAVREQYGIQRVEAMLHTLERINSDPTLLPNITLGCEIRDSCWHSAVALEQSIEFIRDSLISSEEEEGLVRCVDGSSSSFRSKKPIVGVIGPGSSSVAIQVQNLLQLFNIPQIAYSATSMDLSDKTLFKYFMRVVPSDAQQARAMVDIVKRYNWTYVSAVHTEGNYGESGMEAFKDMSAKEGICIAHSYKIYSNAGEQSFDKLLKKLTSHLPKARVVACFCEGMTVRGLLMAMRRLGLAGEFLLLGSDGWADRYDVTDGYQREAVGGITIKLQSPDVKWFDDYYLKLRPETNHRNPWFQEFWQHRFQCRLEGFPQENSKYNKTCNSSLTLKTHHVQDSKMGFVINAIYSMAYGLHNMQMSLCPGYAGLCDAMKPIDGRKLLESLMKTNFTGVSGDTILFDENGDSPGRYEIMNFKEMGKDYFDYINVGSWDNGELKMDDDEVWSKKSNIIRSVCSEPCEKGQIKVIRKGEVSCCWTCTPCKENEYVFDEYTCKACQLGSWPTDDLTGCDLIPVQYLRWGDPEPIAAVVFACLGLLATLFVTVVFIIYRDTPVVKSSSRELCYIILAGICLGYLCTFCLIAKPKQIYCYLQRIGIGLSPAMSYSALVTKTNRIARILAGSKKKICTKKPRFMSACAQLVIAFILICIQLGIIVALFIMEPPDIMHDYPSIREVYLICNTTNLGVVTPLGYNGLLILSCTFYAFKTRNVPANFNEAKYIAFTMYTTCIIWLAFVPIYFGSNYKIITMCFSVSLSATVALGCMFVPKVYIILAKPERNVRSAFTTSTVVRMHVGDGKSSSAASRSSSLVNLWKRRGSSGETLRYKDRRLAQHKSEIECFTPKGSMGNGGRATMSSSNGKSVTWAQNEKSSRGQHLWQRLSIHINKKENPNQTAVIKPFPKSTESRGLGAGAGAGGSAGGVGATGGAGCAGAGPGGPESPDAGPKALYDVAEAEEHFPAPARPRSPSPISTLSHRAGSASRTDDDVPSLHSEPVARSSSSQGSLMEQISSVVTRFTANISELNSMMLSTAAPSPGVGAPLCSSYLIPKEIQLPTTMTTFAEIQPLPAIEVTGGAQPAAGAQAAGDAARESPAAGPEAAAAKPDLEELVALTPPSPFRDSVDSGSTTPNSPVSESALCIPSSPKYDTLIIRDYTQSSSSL
T1 sequence (P23385 whole entry): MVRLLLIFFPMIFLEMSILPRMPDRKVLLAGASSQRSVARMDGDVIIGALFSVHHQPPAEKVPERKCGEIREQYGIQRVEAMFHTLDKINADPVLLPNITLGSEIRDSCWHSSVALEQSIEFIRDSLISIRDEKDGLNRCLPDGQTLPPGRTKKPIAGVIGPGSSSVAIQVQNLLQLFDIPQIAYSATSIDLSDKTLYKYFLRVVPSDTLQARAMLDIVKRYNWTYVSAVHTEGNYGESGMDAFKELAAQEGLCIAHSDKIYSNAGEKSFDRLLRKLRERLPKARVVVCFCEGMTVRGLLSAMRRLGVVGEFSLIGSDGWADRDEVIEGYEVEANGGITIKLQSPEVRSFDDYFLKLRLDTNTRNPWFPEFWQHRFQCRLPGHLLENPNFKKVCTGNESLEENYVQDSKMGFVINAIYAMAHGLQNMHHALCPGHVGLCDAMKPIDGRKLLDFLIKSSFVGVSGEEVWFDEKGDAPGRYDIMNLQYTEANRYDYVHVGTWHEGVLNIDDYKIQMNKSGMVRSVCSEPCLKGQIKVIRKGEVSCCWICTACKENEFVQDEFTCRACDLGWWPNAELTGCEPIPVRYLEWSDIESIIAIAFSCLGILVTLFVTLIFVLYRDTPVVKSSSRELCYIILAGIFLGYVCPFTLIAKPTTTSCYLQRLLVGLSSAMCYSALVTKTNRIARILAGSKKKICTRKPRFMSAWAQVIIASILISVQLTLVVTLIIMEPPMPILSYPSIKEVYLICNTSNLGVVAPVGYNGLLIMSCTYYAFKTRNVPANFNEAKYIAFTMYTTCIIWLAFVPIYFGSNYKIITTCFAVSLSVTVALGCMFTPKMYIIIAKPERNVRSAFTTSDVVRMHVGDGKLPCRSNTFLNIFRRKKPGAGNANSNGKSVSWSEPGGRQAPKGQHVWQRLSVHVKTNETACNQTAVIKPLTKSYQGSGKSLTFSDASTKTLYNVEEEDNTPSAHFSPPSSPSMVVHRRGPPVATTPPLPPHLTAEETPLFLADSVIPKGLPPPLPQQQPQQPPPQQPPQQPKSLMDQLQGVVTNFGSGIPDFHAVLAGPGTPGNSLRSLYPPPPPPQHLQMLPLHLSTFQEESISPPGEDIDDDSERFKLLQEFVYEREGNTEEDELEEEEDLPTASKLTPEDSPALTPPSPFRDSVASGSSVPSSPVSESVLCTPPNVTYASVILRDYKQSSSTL

With `O=C(N[C@@H]1CCC[C@@H](NC(=O)c2ccccn2)C1)c1cccc(Cl)c1`, the results for the AUC in the series on Rattus norvegicus [1] and in the series on Rattus norvegicus [5] were 0.53 µg·h/mL and 0.26 µg·h/mL, respectively. The Ratio in series [2] came out at 0.67. The CL with Rattus norvegicus [3] is 85%. For the same molecule, in the series with Rattus norvegicus [4], the bioavailability was found to be 80%. For the same molecule, the half-life in series [6] was 0.6 h. Moreover, the Vd in series [7] worked out at 3.4 L/kg. Besides, the clearance in series [8] was 4.1 L/h/kg. The molecule also returned a Cmax in series [9] of 0.22 µg/mL. Further, the Tmax in series [10] was found to be 2 h. The Kp at 1 h in series [11] came to 0.34. For the same molecule, the concentration at 1 h was 0.17 µM in [12] and 0.5 µM in series [13]. In addition, the “Cp(f)” value with Plasma [14] is listed as 11%; in the series with Plasma [16], 14%. Also, the fraction unbound in series [15] is 0.22; in [17], 0.13; in [21], 0.065. Also, in [18], the logD is 3.2. Further, in series [19], the solubility kinetic at 4 h came out at 240 µM (≈ 85.9 µg/mL). Moreover, the Intrinsic clearance in the series on Liver microsomes [20] turned out to be 41 mL/min; in the series with Liver, 9 mL/min; in the series with Liver microsomes [22], 1.1. The EC50 in series [23] is above 10 µM. Also, the results for the IC50 in [24] and in [26] were above 10 µM and 0.062 µM, respectively. In series [25], this molecule gave a Ki of 0.205 µM.

Consider `O=C(N[C@H]1CCC[C@]2(CN=C(c3cccc(Cl)c3)O2)C1)c1ccccn1`, for which the Ratio in series [2] came out at 1.6. Also, the Kp at 1 h in series [27] is 0.6; in series [11], 1. The concentration at 1 h is 0.008 µM in series [28], 0.005 µM in series [29], 1.17 µM in series [12] and 1.17 µM in series [13]. Further, the “Cp(f)” value in the series on Plasma [14] is 0.3%. This molecule also returned a fraction unbound in [15] of 0.005. Moreover, the figures for the Intrinsic clearance with Liver microsomes [20], with Liver and in the series on Liver microsomes [22] were 160 mL/min, 8.8 mL/min and 13, respectively. Moreover, in series [23], the EC50 is above 10 µM. Further, the IC50 is above 10 µM in series [24] and 0.115 µM in [26]. This molecule came in with a Ki in series [25] of 0.178 µM.

What is called AUC is concentration integrated over time. By bioavailability is commonly meant dose-corrected exposure relative to a reference, in per cent. Broadly, the half-life is the time needed for the level to fall by half in the phase considered. The term Cmax denotes the highest concentration seen after dosing. A word on the Tmax: it is the time from dosing to the highest level. The logD is the decadic logarithm of the distribution of all forms, ionised or not, between an organic phase and buffer at a given pH. As usually defined, the EC50 is the concentration giving half of the maximal effect. For orientation: IC50 means the concentration that inhibits the measured activity by half. For orientation: Ki means the equilibrium dissociation constant of an inhibitor or competing ligand from its target.
